# According to PMC3842382 (Journal of medicinal chemistry, 2013):
# Key:
# mice [1] = settings: cited from earlier work
# mice [2] = assay: Maximal electroshock seizure; type: in vivo; settings: Mus musculus, ip, read-out: MES ED50
# mice [3] = assay: iv Metrazol test; type: in vivo; settings: ip, 25 mg/kg and 81 mg/kg
# [4] = tested on: Na+ currents in mouse CAD cells; assay: Whole-cell patch-clamp electrophysiology of Na+ currents in CAD cells; type: cell-based
# [5] = tested on: Na+ currents in rat embryonic cortical neurons; assay: Whole-cell patch-clamp electrophysiology of Na+ currents in cortical neurons; type: cell-based; settings: 20 μM
# Outline: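 Cortical neurons from embryonic day 19 rat cortices were cultured 7–10 days in vitro. Whole-cell voltage clamp was run at room temperature in external solution containing 100 mM NaCl, TEA-Cl, CdCl2, NiCl2 and 4-AP (HEPES, pH 7.3), with 20 μM test compound or 0.1% DMSO control. Slow inactivation was read as the fraction of current available at −50 mV. V1/2 and k came from Boltzmann fits to individual recordings, averaged as mean ± SEM.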
# [6] = tested on: Na+ currents in mouse CAD cells; settings: cited from earlier work
# mice [7] = settings: ip; cited from earlier work
# rat = settings: oral; cited from earlier work
structure (smiles),measurement,setting,value
"COC[C@@H](NC(C)=O)C(=O)NCc1ccccc1 [Compound 1, Lacosamide]",anticonvulsant activity in scMet model,mice [1],did not display anticonvulsant activity
"Cl.NCc1ccc(-c2ccccc2)cc1 [Compound 2, (Biphenyl-4-yl)methylammonium Chloride]",ED50,mice [2],30 to 100 mg/kg
"Cl.NCc1ccc(-c2cccc(OC(F)(F)F)c2)cc1 [Compound 8, (3′-Trifluoromethoxybiphenyl-4-yl)methylammonium Chloride]",seizure threshold vs control group,mice [3],no statistical difference from the control group
same,effect on Na+ channel steady-state activation,[4],did not affect
same,effect on slopes of fast inactivation,[4],not affected
same,frequency (use)-dependent inhibition of Na+ currents,"[4]; 10 μM, 10 Hz",did not exhibit
same,effect on steady-state activation (V1/2 and k),[5],unchanged
same,frequency (use)-dependent inhibition of Na+ currents,[5],did not exhibit
same,extent of slow inactivation (fraction of current available at −50 mV),[5]; vehicle DMSO 0.41,0.17 ± 0.03
same,change in slope values of fast inactivation,[5]; vs control,no commensurate significant changes
same,hyperpolarizing shift of V1/2 of steady-state fast inactivation,[5]; vs control,~15.7 mV
NCc1ccc(OCc2cccc(F)c2)cc1 [Compound 22],effect on fast inactivation,[6],affected fast inactivation
same,frequency (use)-dependent blockage of Na+ currents,[6],displayed frequency (use)-dependent blockage
CCC1(c2ccccc2)C(=O)NC(=O)NC1=O [phenobarbital],MES ED50,mice [7],22 [1.0] (15-23) mg/kg
same,MES ED50,rat,9.1 [5.0] (7.6-12) mg/kg
CCCC(CCC)C(=O)O [valproate],MES ED50,mice [7],270 [0.25] (250-340) mg/kg
same,MES ED50,rat,490 [0.5] (350-730) mg/kg
